Measured values taken from ChEMBL document CHEMBL3421564, “Synthesis and biological evaluation of indolyl-pyridinyl-propenones having either methuosis or microtubule disruption activity” (2015).
Active and inactive are the calls of the source. No cut-off for these calls is given here.

Experiments:
Tubulin (Homo sapiens) [1] = biological target: T1, Tubulin (Homo sapiens) (UniProt P68371+Q9H4B7+P0DPH7+P68366+Q13509+Q71U36+P04350+Q3ZCM7+P07437+P68363+Q9BQE3+Q6PEY2+Q13885+Q9BVA1+Q9BUF5); assay: Inhibition of tubulin polymerization in human U251 cells at 0.1 uM after 4 hrs by immunoblot analysis; type: cell-based; details: U-251
Outline: (§1)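 Seeded at 1.4 × 10^6 cells per 10 cm dish and treated one day later for 4 h, DMSO control. Cells scraped into 37 °C lysis buffer (100 mM PIPES pH 6.9, 5 mM MgCl2, 1 mM EGTA, 30% glycerol, detergents, 2 mM GTP, protease inhibitors) and spun at 100000g for 1 h at 37 °C. Pellet (polymer) and supernatant tubulin measured by anti-α-tubulin immunoblot with chemiluminescence. Polymer fraction expressed as % of DMSO control; mean ± S.D. of three experiments, two-tailed t test.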

U-251 [2] = assay: Growth inhibition of human U251 cells at 10 uM after 24 hrs sulphorhodomine B colorimetric assay; type: functional, cell-based
U-251 [3] = assay: Induction of methuosis in human U251 cells assessed as cytoplasmic vacuolization at 2.5 uM within 4 hrs by phase contrast microscopy; type: functional, cell-based
Outline: (§2)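 Live U251 cells seeded at 10^5 per 35 mm dish; fresh medium with compound added after 1 day, DMSO vehicle control. Phase-contrast images taken at set intervals after drug addition (4 h to 48 h). Vacuolization, blebbing, rounding and detachment scored by eye.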

Tubulin (Homo sapiens) [4] = biological target: T1, Tubulin (Homo sapiens); assay: Inhibition of tubulin polymerization in human U251 cells at 3 uM after 4 hrs by immunoblot analysis; type: cell-based; details: U-251; outline: as §1
U-251 [5] = assay: Induction of methuosis in human U251 cells assessed as small cytoplasmic vacuolization and extensive blebbing of the plasma membrane at 2.5 uM after 4 hrs by phase contrast microscopy
U-251 [6] = assay: Induction of methuosis in human U251 cells assessed as cytoplasmic vacuolization at 2.5 uM up to 48 hrs by phase contrast microscopy; type: functional, cell-based; outline: as §2

Row | SMILES | inhibition (Tubulin (Homo sapiens) [1]) | inhibition (Tubulin (Homo sapiens) [4]) | growth inhibition (GI) (U-251 [2]) | also measured
1 | Cc1[nH]c2ccc(N)cc2c1/C=C/C(=O)c1ccncc1 | – | – | inactive | Activity (U-251 [3]): inactive
2 | COc1ccc2[nH]c(C(=O)O)c(/C=C/C(=O)c3ccncc3)c2c1 | – | – | inactive | Activity (U-251 [5]): Active
3 | CCCCOc1ccc2[nH]c(C)c(/C=C/C(=O)c3ccncc3)c2c1 | – | – | inactive | Activity (U-251 [6]): Active
4 | NCc1ccc2[nH]cc(/C=C/C(=O)c3ccncc3)c2c1 | – | – | inactive | Activity (U-251 [6]): inactive

Second part, led by results:

Row | inhibition (Tubulin (Homo sapiens) [1]) | inhibition (Tubulin (Homo sapiens) [4]) | SMILES | growth inhibition (GI) (U-251 [2]) | also measured
5 | inactive | – | COc1ccc2[nH]c(C)c(/C=C/C(=O)c3ccncc3)c2c1 | – | –
6 | inactive | Active | CCOC(=O)c1[nH]c2ccc(OC)cc2c1/C=C/C(=O)c1ccncc1 | – | –
7 | inactive | – | CCCOc1ccc2[nH]c(C)c(/C=C/C(=O)c3ccncc3)c2c1 | – | –
8 | inactive | Active | COc1ccc2[nH]c(C(F)(F)F)c(/C=C/C(=O)c3ccncc3)c2c1 | – | –
9 | inactive | Active | CCCOC(=O)c1[nH]c2ccc(OC)cc2c1/C=C/C(=O)c1ccncc1 | – | –
